Test results as given in PMC5504481 (Clinical and Translational Science, 2017).
Where “and” joins values, the source holds several entries; their conditions need not be identical. Equal values may be shown once.

What was measured:
[1] = Adverse events and laboratory tests during the clinical study; type: in vivo, human; settings: patients on sorafenib; rifampin 600 mg x 2, midazolam 2.5 mg i.v.
Procedure, shortened: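 Sorafenib-treated patients were at steady state (≥14 days on the same dose) with creatinine <1.25×ULN, bilirubin <1.25×ULN, aminotransferases <5×ULN and PT ≤1.5×ULN or INR <1.5 at entry. Rifampin was given fasting the day before and the day of sampling, 1 h before sorafenib. Sorafenib dose changes and CYP3A4-affecting comedication were barred. Adverse events were graded by CTCAE v4.03.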

[2] = type: in vivo, mice; settings: for Effect of Oatp1b2-deficiency and/or rifampin pretreatment on plasma levels: mice, rifampin 20 mg/kg
Procedure, shortened: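 Female DBA1/lacJ mice, knockout and age-matched wildtype, n=4 per group, fasted 3 h before and during the study. Rifampin was given i.v. 5 min before sorafenib gavage in Cremophor EL/ethanol (1:1) diluted 1:4 with water. Plasma was sampled at 0.25–7.5 h and liver at 7.5 h. Analytes were measured by LC-MS/MS. Liver was normalized to plasma; geometric means (95% CI) were compared by ANOVA.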

[3] = type: in vivo, human
[4] = target: T1, OATP1B1 (Homo sapiens, UniProt Q9Y6L6); type: cell-based; settings: for Transport rate in OATP1B1-transfected cells without rifampin: in 15 min, HEK293
T1 sequence (Q9Y6L6 1-691): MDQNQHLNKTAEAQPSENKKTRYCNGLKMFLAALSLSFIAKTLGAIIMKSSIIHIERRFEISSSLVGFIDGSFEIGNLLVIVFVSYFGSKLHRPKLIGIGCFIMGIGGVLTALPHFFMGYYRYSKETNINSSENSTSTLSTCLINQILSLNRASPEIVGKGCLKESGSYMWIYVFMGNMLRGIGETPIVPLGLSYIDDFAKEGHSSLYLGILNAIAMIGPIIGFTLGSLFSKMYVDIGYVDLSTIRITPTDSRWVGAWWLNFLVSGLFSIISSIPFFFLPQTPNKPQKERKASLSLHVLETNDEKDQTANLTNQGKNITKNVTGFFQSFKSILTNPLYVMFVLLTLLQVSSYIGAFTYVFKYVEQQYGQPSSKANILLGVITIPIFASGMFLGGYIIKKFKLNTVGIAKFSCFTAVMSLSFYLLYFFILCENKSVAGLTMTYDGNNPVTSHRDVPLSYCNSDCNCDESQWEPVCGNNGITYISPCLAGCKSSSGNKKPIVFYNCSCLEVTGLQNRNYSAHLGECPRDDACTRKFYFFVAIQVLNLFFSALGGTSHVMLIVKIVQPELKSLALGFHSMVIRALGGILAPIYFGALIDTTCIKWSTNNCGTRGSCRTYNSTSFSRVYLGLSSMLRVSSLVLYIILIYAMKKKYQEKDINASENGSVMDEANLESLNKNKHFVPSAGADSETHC

[5] = target: T2, Oatp1b2 (Mus musculus, UniProt Q9JJL3); type: cell-based; settings: for Transport rate in Oatp1b2-transfected cells without rifampin: in 15 min, HEK293
T2 sequence (Q9JJL3 1-689): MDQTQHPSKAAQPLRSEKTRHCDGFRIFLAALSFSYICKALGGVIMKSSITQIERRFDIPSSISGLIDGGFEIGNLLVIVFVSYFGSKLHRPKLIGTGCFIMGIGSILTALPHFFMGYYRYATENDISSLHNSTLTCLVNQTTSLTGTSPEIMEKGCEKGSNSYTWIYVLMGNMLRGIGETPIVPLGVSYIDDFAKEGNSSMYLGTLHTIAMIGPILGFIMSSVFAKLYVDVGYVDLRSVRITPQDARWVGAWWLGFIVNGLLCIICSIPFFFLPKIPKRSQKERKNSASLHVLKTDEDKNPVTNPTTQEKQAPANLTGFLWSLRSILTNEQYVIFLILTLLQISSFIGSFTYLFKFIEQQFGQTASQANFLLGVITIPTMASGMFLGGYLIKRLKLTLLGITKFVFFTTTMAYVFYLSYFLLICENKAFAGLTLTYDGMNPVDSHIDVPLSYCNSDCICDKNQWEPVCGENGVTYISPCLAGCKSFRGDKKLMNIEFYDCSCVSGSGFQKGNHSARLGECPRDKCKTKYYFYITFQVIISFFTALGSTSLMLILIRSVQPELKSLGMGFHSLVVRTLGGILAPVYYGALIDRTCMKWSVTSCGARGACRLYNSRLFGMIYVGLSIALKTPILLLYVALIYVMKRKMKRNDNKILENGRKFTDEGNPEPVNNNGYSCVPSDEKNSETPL

[6] = target: T1, OATP1B1; assay: Transcellular; type: cell-based; settings: rifampin 100 μM; SG 1 μM; MDCKII-OATP1B1
[7] = cited from earlier work
[8] = system: OATP1B1; settings: cited from earlier work
[9] = oral sorafenib, humans; cited from earlier work
[10] = patients, with versus without rifampin
[11] = rifampin preincubation 30 μM (legend: 20 μM), SG 10 μM, 15 min
[12] = rifampin preincubation 30 μM, E2G 0.1 μM, 15-min incubation

Cc1ncc2n1-c1ccc(Cl)cc1C(c1ccccc1F)=NC2 [midazolam]
Toxicities attributable to the drug during the clinical study [1]: no toxicities were observed

CNC(=O)c1cc(Oc2ccc(NC(=O)Nc3ccc(Cl)c(C(F)(F)F)c3)cc2)cc[n+]1[O-] [Sorafenib N-oxide, sorafenib‐N‐oxide]
Effect of Oatp1b2-deficiency and/or rifampin pretreatment on plasma levels ([2]; sorafenib 10 mg/kg oral): did not substantially affect
Extent of sorafenib-N-oxide formation between treatment cycles [3, 10]: not different

C[C@]12CC[C@@H]3c4ccc(O)cc4CC[C@H]3[C@@H]1CC[C@@H]2O[C@@H]1O[C@H](C(=O)O)[C@@H](O)[C@H](O)[C@H]1O [E2G, estradiol‐17β‐D‐glucuronide]
Transport rate in OATP1B1-transfected cells without rifampin ([4]; E2G 0.1 μM, SG 10 μM): 4.77 pmol/mg protein
Transport rate in Oatp1b2-transfected cells without rifampin ([5]; E2G 0.1 μM, SG 10 μM): 26.73 pmol/mg protein

CO[C@H]1/C=C/O[C@@]2(C)Oc3c(C)c(O)c4c(O)c(c(/C=N/N5CCN(C)CC5)c(O)c4c3C2=O)NC(=O)/C(C)=C\C=C\[C@H](C)[C@H](O)[C@@H](C)[C@@H](O)[C@@H](C)[C@H](OC(C)=O)[C@@H]1C [rifampin]
Reduction of intracellular uptake of SG by OATP1B1 [4, 11]: 92%
Inhibition of E2G uptake by human OATP1B1 [4, 12]: strongly inhibited
Reduction of intracellular uptake of SG by Oatp1b2 [5, 11]: 97%
Inhibition of E2G uptake by mouse Oatp1b2 [5, 12]: strongly inhibited
Effect of rifampin on OATP1B1-mediated basal-to-apical translocation of SG [6]: diminished
Toxicities attributable to the drug during the clinical study [1]: no toxicities were observed
Plasma Cmax of unbound rifampin [7]: ~1.3 μM and 1.1 mg/L
Substrate-dependent variation in IC50 values for inhibition of OATP1B1 [8]: up to 12 fold

CNC(=O)c1cc(Oc2ccc(NC(=O)N(c3ccc(Cl)c(C(F)(F)F)c3)[C@@H]3O[C@H](C(=O)O)[C@@H](O)[C@H](O)[C@H]3O)cc2)ccn1 [SG, sorafenib‐β‐D‐glucuronide]
Transport rate in OATP1B1-transfected cells without rifampin ([4]; E2G 0.1 μM, SG 10 μM): 57.46 pmol/mg protein
Transport rate in Oatp1b2-transfected cells without rifampin ([5]; E2G 0.1 μM, SG 10 μM): 770.17 pmol/mg protein
Increase in SG AUC0-7.5h with Oatp1b2-deficiency ([2]; Oatp1b2(-/-) versus wildtype mice, sorafenib 10 mg/kg oral): 8 fold
Reduction of liver-to-plasma ratio of SG ([2]; wildtype mice pretreated with rifampin 20 mg/kg, 7.5 h after sorafenib 10 mg/kg): ~90%
Increase of SG levels by rifampin in humans ([3]; humans): ~2 fold
Mean metabolic ratio of SG to sorafenib during rifampin administration [3, 10]: significantly increased
Detection of SG in feces [9]: not detectable
Mean steady-state (trough) concentration (Css) ([7]; 16 cancer patients, sorafenib 90 mg/m^2 oral, days 7, 13 and 21): 0.954 µg/mL

COc1ccccc1Oc1c(NS(=O)(=O)c2ccc(C(C)(C)C)cc2)nc(-c2ncccn2)nc1OCCO [bosentan]
Change in systemic exposure with extended rifampin exposure ([7]; rifampin 600 mg once daily for 6.5 days): –58%
Change in systemic exposure with acute rifampin exposure ([7]; rifampin 600 mg once daily, 1–2 doses): +500%

CNC(=O)c1cc(Oc2ccc(NC(=O)Nc3ccc(Cl)c(C(F)(F)F)c3)cc2)ccn1 [Sorafenib, sorafenib]
Effect of Oatp1b2-deficiency and/or rifampin pretreatment on plasma levels ([2]; sorafenib 10 mg/kg oral): did not substantially affect
Fraction of the dose eliminated as oxidative metabolites [9]: less than 5%
Fraction of the dose eliminated as sorafenib-β-D-glucuronide (SG) [9]: 15%
Influence of the CYP3A4 inhibitor ketoconazole on PK ([7]; healthy male volunteers, single-dose sorafenib): no influence
Variation in exposure between patients receiving the same therapeutic regimen ([7]; oral sorafenib): up to 90%
Decrease in systemic exposure with neomycin ([7]; ref Nexavar package insert): more than 50%
